Measurements reported in ChEMBL document CHEMBL1649452, “The chromosomal toxin gene yafQ is a determinant of multidrug tolerance for Escherichia coli growing in a biofilm” (2009).
In brackets after ≈: the same amount, converted by molar mass. Activity calls are given as the source filed them. No cut-off for these calls is given here.

Columns and labels:
Escherichia coli [1] = assay: Bactericidal activity against yafQ gene-deficient Escherichia coli K-12 BW25113 biofilm assessed as log reduction of viable cells after 24 hrs relative to wild-type Escherichia coli K-12 BW25113; format: functional
Method in brief: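 Biofilms grown 24 h at 37°C, 125 rpm, 95% humidity on Calgary device pegs from ~1.0 × 10^7 CFU/ml inoculum (1.0 McFarland diluted 30-fold). After a saline rinse, biofilms went into twofold antibiotic dilutions, were rinsed twice, and sonicated 5 min in LB with 1% Tween 20. Survivors were counted on LB agar after ≥24 h at 37°C. Mean log killing compared with wild type; significance required ≥50-fold difference and non-overlapping SDs.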

Escherichia coli [2] = assay: Bactericidal activity against yafQ gene-deficient Escherichia coli K-12 BW25113 stationary-phase planktonic cell assessed as log reduction of viable cells after 24 hrs; format: functional, organism-based
Method in brief: (§1)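 Stationary-phase planktonic cells from LB grown 18–20 h at 225 rpm, 37°C, then pelleted and resuspended at 2× concentration in fresh medium. 100 μl cells added to 100 μl of 2× twofold antibiotic dilutions. Starting counts by viable plating. Recovery, dilution and counting as for biofilms (LB + 1% Tween 20, LB agar ≥24 h at 37°C); mean log killing calculated.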

Escherichia coli [3] = assay: Bactericidal activity against Escherichia coli K-12 BW25113 biofilm harboring pCA24N ptac::yafQ plasmid assessed as log reduction of viable cells after 24 hrs pretreated with 5 uM of IPTG for 4 hrs; format: functional, organism-based
Method in brief: (§2)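 Biofilms grown 24 h at 37°C, 125 rpm, 95% humidity on Calgary device pegs from ~1.0 × 10^7 CFU/ml inoculum. Strain carries IPTG-inducible pCA24N vector, grown with 30 μg/ml chloramphenicol. Biofilms were rinsed, then induced 4 h at 37°C, 125 rpm in LB with chloramphenicol and 5 μM IPTG before twofold antibiotic dilutions. Survivors were recovered by sonication in LB plus 1% Tween 20 and plated; mean log killing calculated.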

Escherichia coli [4] = assay: Bactericidal activity against Escherichia coli K-12 BW25113 stationary-phase planktonic cell assessed as log reduction of viable cells after 24 hrs; format: functional, organism-based; method in brief: as §1
Escherichia coli [5] = assay: Effect on survival of Escherichia coli K-12 BW25113 biofilm harboring pCA24N ptac::yafQ plasmid assessed as increase in cell survival after 24 hrs pretreated with 5 uM of IPTG for 4 hrs relative to wild-type Escherichia coli K-12 […]; format: functional; method in brief: as §2
Escherichia coli [6] = assay: Antimicrobial activity against Escherichia coli K-12 BW25113 by broth microdilution method; format: functional
Method in brief: (§3)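 Broth microdilution MIC per CLSI protocol; wild-type and ΔyafQ strains from Keio collection, stored at −70°C in LB with 8% DMSO, cultured on LB agar at 37°C.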

Escherichia coli [7] = assay: Antimicrobial activity against yafQ gene-deficient Escherichia coli K-12 BW25113 by broth microdilution method; format: functional; method in brief: as §3
Escherichia coli [8] = assay: Bactericidal activity against yafQ gene-deficient Escherichia coli K-12 BW25113 biofilm assessed as log reduction of viable cells after 24 hrs; format: functional, organism-based
Method in brief: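 Biofilms grown on the 96-peg polystyrene lid of a Calgary biofilm device. Inoculum was a 1.0 McFarland suspension diluted 30-fold in growth medium (~1.0 × 10^7 CFU/ml). Grown 24 h at 37°C, 125 rpm, 95% humidity, then saline-rinsed and exposed to twofold antibiotic dilutions. Rinsed twice, sonicated 5 min in LB + 1% Tween 20, plated on LB agar ≥24 h at 37°C. Mean log killing taken from viable counts.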

## Cc1nnc(SCC2=C(C(=O)O)N3C(=O)[C@@H](NC(=O)Cn4cnnn4)[C@H]3SC2)s1 [CEFAZOLIN]
Escherichia coli [1]
  FC: 2400
Escherichia coli [2]
  Activity: Active
Escherichia coli [3]
  Activity: inactive
Escherichia coli [4]
  Activity: Active
Escherichia coli [5]
  fold change (FC): 10000
Escherichia coli [6]
  MIC: 4 µg/mL (≈ 8.8 µM)
Escherichia coli [7]
  MIC: 4 µg/mL (≈ 8.8 µM)

## C[C@H]1c2cccc(O)c2C(=O)C2=C(O)[C@]3(O)C(=O)C(C(N)=O)=C(O)[C@@H](N(C)C)[C@@H]3[C@@H](O)[C@@H]21.O [DOXYCYCLINE]
Escherichia coli [3]
  Activity: Active
Escherichia coli [6]
  MIC: 4 µg/mL
Escherichia coli [8]
  Activity: Active
Escherichia coli [7]
  MIC: 3 µg/mL

## CO[C@H]1/C=C/O[C@@]2(C)Oc3c(C)c(O)c4c(O)c(c(/C=N/N5CCN(C)CC5)c(O)c4c3C2=O)NC(=O)/C(C)=C\C=C\[C@H](C)[C@H](O)[C@@H](C)[C@@H](O)[C@@H](C)[C@H](OC(C)=O)[C@@H]1C [RIFAMPIN]
Escherichia coli [3]
  Activity: Active
Escherichia coli [6]
  MIC: 16 µg/mL (≈ 19.4 µM)
Escherichia coli [8]
  Activity: Active
Escherichia coli [7]
  MIC: 16 µg/mL (≈ 19.4 µM)

## NC[C@H]1O[C@H](O[C@H]2[C@H](O)[C@@H](O[C@H]3O[C@H](CO)[C@@H](O)[C@H](N)[C@H]3O)[C@H](N)C[C@@H]2N)[C@H](N)C[C@@H]1O [TOBRAMYCIN]
Escherichia coli [1]
  FC: 760
Escherichia coli [2]
  Activity: Active
Escherichia coli [3]
  Activity: inactive
Escherichia coli [4]
  Activity: Active
Escherichia coli [5]
  fold change (FC): 3300
Escherichia coli [6]
  MIC: 1.5 µg/mL (≈ 3.21 µM)
Escherichia coli [7]
  MIC: 2 µg/mL (≈ 4.28 µM)
